Measurements published in paper PMC7993281 (Clinical and Translational Science, 2020).

Tests used:
[1] = SAD study tolerability/safety; assay type: in vivo, human
Method in brief: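 Healthy men aged 18–55 years, single oral doses of 10–2,000 mg, 6 active and 2 placebo per cohort, staggered dosing. Fasted dosing, plus a fed period in the 300 mg cohort after at least 7 days washout. Subjects were confined until 48 h post-dose, with follow-up at 29–34 days. AEs, vital signs, ECG, examination and laboratory tests were summarised descriptively.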

[2] = tested on: globotriaosylceramide (Gb3) plasma concentration; experiment: MAD study pharmacodynamics: plasma Gb3; assay type: in vivo, human; details: after last dose
[3] = cited from earlier work
[4] = tested on: lactosylceramide (LacCer) plasma concentration; experiment: MAD study pharmacodynamics: plasma LacCer; assay type: in vivo, human; details: 72 hours after the last dose
Method in brief: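 Healthy men and women (1:1), 8 active and 2 placebo per cohort. Oral 30, 100, 300 or 1,000 mg b.i.d. for 7 days. Morning dose after a 10-hour fast, evening dose 2 hours after dinner. Plasma sampled on Days 1, 2, 4 and 7 and at 24, 48 and 72 h after the last dose. Validated LC-MS/MS. Percent change from Day 1 predose.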

[5] = tested on: organic cation transporter 2; details: in vitro; ref Idorsia Pharmaceuticals Ltd, unpublished data; cited from earlier work
Single-ascending dose = assay type: in vivo, human; details: for Tmax / half-life / CL renal: human, oral; for Tmax / half-life: plasma
Method in brief: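 Healthy men, single oral 10–2,000 mg after a 10-hour fast. The 300 mg cohort was repeated 30 min after a high-fat, high-calorie breakfast following at least 7 days washout. Plasma sampled up to 48 h; 300 mg urine collected at 0–12, 12–24 and 24–48 h. Validated LC-MS/MS with noncompartmental analysis. Fed/fasted GMR with 90% CI; Tmax compared by nonparametric median difference.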

[6] = tested on: non‐lysosomal glucosylceramidase (GBA2) vs glucosylceramide synthase (GCS); experiment: Relative inhibitory potency on GBA2 versus GCS; assay type: biochemical
[7] = MAD study tolerability/safety; assay type: in vivo, human
Method in brief: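 Healthy men and women aged 18–55 years, BMI 18–30 kg/m2, 8 active and 2 placebo per cohort. Oral 30–1,000 mg b.i.d. for 7 days with staggered dosing. Subjects were confined until 72 h after the last dose, with follow-up at 29–34 days. AEs, vital signs, ECG, physical examination and clinical laboratory tests were recorded and summarised descriptively.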

[8] = SAD, all doses, fasted conditions, 36 subjects
[9] = MAD 300 mg b.i.d. for 7 days (n = 8)

fraction of dose excreted unchanged in urine (Single-ascending dose; 300 mg single dose): About half
median difference in Tmax, fed vs fasted (Single-ascending dose; 300 mg single dose, high‐fat, high‐calorie meal, 90% CI 0.50–1.70): 1 h
Tmax (Single-ascending dose; 100 mg, single dose 100 mg, fasted, median (range)): 1.4 h
Tmax (Single-ascending dose; 300 mg, single dose 300 mg fasted, median (range)): 0.9 h
Tmax (Single-ascending dose; 300 mg, single dose 300 mg fed, median (range)): 2.25 h
half-life (Single-ascending dose; 1000 mg): 11.6 h
Tmax (Single-ascending dose; 1000 mg, single dose 1,000 mg, fasted, median (range)): 1.5 h
Tmax (Single-ascending dose; 2000 mg, single dose 2,000 mg, fasted, median (range)): 2 h
CL renal (Single-ascending dose; urine and plasma, 300 mg): 225 mL/min
CL renal (Single-ascending dose; male, plasma and urine, 300 mg): 225 mL/min
half-life (Single-ascending dose; male): ~12 h
Tmax (Single-ascending dose; male, across single doses 10 to 2,000 mg): 0.9 to 2 h
duration of distribution phase (Single-ascending dose; single dose): ~ 24 hours
UPE, percentage of dose excreted unchanged in urine (Single-ascending dose; single dose 300 mg fasted, geometric mean (95% CI)): 48.74 (43.53, 54.59) %
potency in inhibiting GBA2 relative to GCS [6]: 50 fold
Compound: CCCCCN1C[C@H](O)[C@@H](O)[C@H](O)[C@@H]1CO [sinbaglustat, (2S,3R,4R,5S)‐2‐(hydroxymethyl)‐1‐pentylpiperidine‐3,4,5‐triol]
AEs in the 30, 300, and 2,000 mg cohort ([1]; SAD): No AE was reported
Dizziness (subjects) ([1]; SAD 10 mg (n = 6)): 1
Number of subjects with at least 1 AE ([1]; SAD 10 mg (n = 6)): 1
Total number of AEs ([1]; SAD 10 mg (n = 6)): 1
Number of subjects with at least 1 AE ([1]; SAD 100 mg (n = 6)): 3
Rash (subjects) ([1]; SAD 100 mg (n = 6)): 1
Total number of AEs ([1]; SAD 100 mg (n = 6)): 3
AEs under fed conditions ([1]; SAD 300 mg fed): no AE was reported
Headache (subjects) ([1]; SAD 1,000 mg (n = 6)): 2
Nausea (subjects) ([1]; SAD 1,000 mg (n = 6)): 1
Number of subjects with at least 1 AE ([1]; SAD 1,000 mg (n = 6)): 3
Palpitations (subjects) ([1]; SAD 1,000 mg (n = 6)): 1
Viral upper respiratory tract (subjects) ([1]; SAD 1,000 mg (n = 6)): 1
Vomiting (subjects) ([1]; SAD 1,000 mg (n = 6)): 1
subjects reporting AEs (of 36 treated) ([1]; SAD, all doses, fasted conditions): 7
subjects reporting AEs [1, 8]: 19%
total AEs reported [1, 8]: 13
serious AEs, severe AEs, AEs leading to discontinuation ([1]; whole study (SAD and MAD), up to end‐of‐study): No serious AEs, severe AEs, or AEs leading to study or treatment discontinuation occurred
Gb3 mean percentage change from baseline after treatment stop [2]: remained stable for 3 days after treatment stop
blood‐brain barrier crossing [3]: crosses the blood‐brain barrier
LacCer percentage change from baseline ([4]; 30 mg b.i.d.): –8%
LacCer percentage change from baseline ([4]; 1,000 mg b.i.d.): –33%
organic cation transporter 2 interaction [5]: a substrate and an inhibitor
Dizziness (subjects) ([7]; MAD 30 mg b.i.d. (n = 8)): 4
Headache (subjects) ([7]; MAD 30 mg b.i.d. (n = 8)): 2
Muscle twitching (subjects) ([7]; MAD 30 mg b.i.d. (n = 8)): 1
Pain in extremity (subjects) ([7]; MAD 30 mg b.i.d. (n = 8)): 1
Viral upper respiratory tract (subjects) ([7]; MAD 30 mg b.i.d. (n = 8)): 1
Total number of AEs ([7]; MAD 30 mg b.i.d. for 7 days (n = 8)): 13
Dizziness (subjects) ([7]; MAD 100 mg b.i.d. (n = 8)): 2
Fatigue (subjects) ([7]; MAD 100 mg b.i.d. (n = 8)): 1
Total number of AEs ([7]; MAD 100 mg b.i.d. for 7 days (n = 8)): 8
Dizziness (subjects) ([7]; MAD 300 mg b.i.d. (n = 8)): 1
Headache (subjects) ([7]; MAD 300 mg b.i.d. (n = 8)): 2
Nausea (subjects) ([7]; MAD 300 mg b.i.d. (n = 8)): 1
Rash (subjects) ([7]; MAD 300 mg b.i.d. (n = 8)): 1
Number of subjects with at least 1 AE [7, 9]: 4
Total number of AEs [7, 9]: 8
Constipation (subjects) ([7]; MAD 1,000 mg b.i.d. (n = 8)): 1
Decreased appetite (subjects) ([7]; MAD 1,000 mg b.i.d. (n = 8)): 3
Diarrhea (subjects) ([7]; MAD 1,000 mg b.i.d. (n = 8)): 2
Dizziness (subjects) ([7]; MAD 1,000 mg b.i.d. (n = 8)): 3
Fatigue (subjects) ([7]; MAD 1,000 mg b.i.d. (n = 8)): 2
Headache (subjects) ([7]; MAD 1,000 mg b.i.d. (n = 8)): 4
